Bioassay records deposited in PubChem BioAssay by Sanford-Burnham Center for Chemical Genomics.
Most compounds without a hit are left out; they make up all but 0.79% or so of the library.
bIAP inh: blocks bovine intestinal alkaline phosphatase activity; purified bovine IAP, CDP-star luminescence, 30 min; inhibition, % at 20 µM; 190,000 tested, under 10 active; AID 1019;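 active = over 50% inhibition of intestinal alkaline phosphatase at 20 µM in the single-dose screen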
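System: purified bovine intestinal alkaline phosphatase (IAP) enzyme; Input: IAP diluted 1/65,000,000 in the well; Measured by: CDP-star luminescence signal; Compound dosing: 20 µM single dose; Incubation: 30 min reaction at room temperature.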
mIAP activ: increases mouse intestinal alkaline phosphatase activity. muIAP, CDP-Star luminescence, 30 min; stronger effect = higher value; 1 = vehicle-only enzyme signal, 0 = enzyme-free wells. activation factor at 10 µM. hit rate 0.24% among 330,000. AID 2805;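 active = activation factor of at least 2 at 20 µM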
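System: Mouse IAP enzyme | Also added: CDP-Star substrate | Dosing: Compounds dispensed in DMSO | Schedule: 30 min enzyme-substrate-compound incubation at room temperature | Technique: Chemiluminescence readout | Control set: DMSO-only wells and no-enzyme negative control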
mIAP block: blocks mouse intestinal alkaline phosphatase | inhibition, % at 10 µM | hit rate 0.2% among 330,000 | purified mouse IAP, CDP-Star luminescence, 30 min | AID 2806;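 active = inhibition of at least 40% at 10 µM in the primary screen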;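 note: plate controls were DMSO with enzyme for no effect and no enzyme wells for full effect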
bIAP act: intestinal alkaline phosphatase (bovine) activation; purified bovine IAP, CDP-star luminescence, 30 min; stronger effect = higher value; fold of DMSO-control signal, blank-subtracted; hit rate 0.17% among 200,000; activation factor at 20 µM;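 active = activation factor of 2 or more at 20 µM, a signal rise over negative controls twice the positive control's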
hIAP block: human IAP inhibition; purified IAP, CDP-Star luminescence, 30 min; inhibition, % at 10 µM; hit rate 0.12% among 330,000;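 active = inhibition reaching a set limit with compound at 10 µM in the primary screen, cut at about 35% in these data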;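 note: plate controls were DMSO wells with enzyme for no effect and no-enzyme buffer wells for full effect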
Target sequence (P09923 whole entry, looked up): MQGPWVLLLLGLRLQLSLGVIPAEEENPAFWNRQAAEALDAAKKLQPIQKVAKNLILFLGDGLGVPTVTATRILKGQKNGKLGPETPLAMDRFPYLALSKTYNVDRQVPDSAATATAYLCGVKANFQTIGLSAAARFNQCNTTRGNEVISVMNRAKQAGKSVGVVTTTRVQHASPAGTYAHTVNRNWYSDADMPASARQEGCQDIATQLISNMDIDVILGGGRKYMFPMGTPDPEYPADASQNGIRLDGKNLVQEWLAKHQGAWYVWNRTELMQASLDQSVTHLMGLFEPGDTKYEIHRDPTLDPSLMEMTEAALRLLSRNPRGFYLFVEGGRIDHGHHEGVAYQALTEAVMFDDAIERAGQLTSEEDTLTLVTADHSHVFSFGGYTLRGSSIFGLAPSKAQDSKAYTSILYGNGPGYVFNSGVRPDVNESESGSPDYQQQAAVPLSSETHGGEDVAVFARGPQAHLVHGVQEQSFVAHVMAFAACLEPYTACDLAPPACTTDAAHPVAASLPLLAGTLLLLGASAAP
hIAP activ: increases human intestinal alkaline phosphatase activity | P09923 | purified human IAP, CDP-Star luminescence, 30 min; stronger effect = higher value; 1 = vehicle-only enzyme, 0 = enzyme-free background | activation factor at 10 µM | hit rate 0.16% among 330,000 | AID 2524;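 active = activation factor of the enzyme at least 2-fold when tested at 20 µM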
hIAP act confirm: human IAP activation confirmation; purified IAP, CDP-Star luminescence, 30 min; stronger effect = lower value; shares compounds with hIAP activ; hit rate 10% among 880; activation (%Activity, negative = activation), % at 8.3 µM;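 active = at least twofold enzyme activation in any of six single-dose repeats, which the averaged readout prints as negative percent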
* = called active by the depositor.

For Cc1ccc(-c2[nH]ncc2C(=O)c2cccc(F)c2)c(O)c1 the results were mIAP activ 0.96, mIAP block 4, hIAP block -105, hIAP activ 2* and hIAP act confirm 6.
For CC(C)C(=O)NC(=S)Nc1ccccc1C(=O)Nc1ccccc1 the results were bIAP inh -4, mIAP activ 0.64, mIAP block 36, bIAP act 1, hIAP block -165, hIAP activ 2.6* and hIAP act confirm -108*.
O=c1[nH]c2ccc(NCc3ccccc3OCc3ccc(Cl)cc3)cc2[nH]1 was read as mIAP activ 0.97, mIAP block 2, hIAP block 14 and hIAP activ 0.85.
Cn1cc(C(=O)NS(=O)(=O)Nc2ccc(Br)cc2)c2ccccc21 was read as mIAP activ 0.99, mIAP block 1, hIAP block 38*, hIAP activ 0.62 and hIAP act confirm -7.
For c1ccc2c3c(cc(N4CCOCC4)c2c1)OC1(N2CCOCC2)CCCCC1O3 (stereo unspecified) the results were bIAP inh -8, mIAP activ 0.9, mIAP block 10, bIAP act 1.1, hIAP block 85*, hIAP activ 0.15 and hIAP act confirm -5.
For CCc1nnc(NC(=O)c2ccc3ccccc3n2)s1 the results were bIAP inh -45, mIAP activ 0.75, mIAP block 25, bIAP act 1.5, hIAP block -53 and hIAP activ 1.5.
Screening C/C(=N/NC(=O)c1ccc(Cn2cccn2)o1)c1cccc(NC(=O)c2ccncc2)c1 returned mIAP activ 1, mIAP block -5, hIAP block 46*, hIAP activ 0.54 and hIAP act confirm -101*.
Cc1nc2c3ccccc3nc(NNC(=O)CCC(=O)NC3CCCC3)n2n1 was read as bIAP inh -51, mIAP activ 0.77, mIAP block 23, bIAP act 1.5, hIAP block 6 and hIAP activ 0.94.
CCOc1cc(/C=N/NC(=O)C(=O)N/N=C/c2ccc(O)c(OCC)c2)ccc1O was read as mIAP activ 0.82, mIAP block 18, hIAP block 38*, hIAP activ 0.62 and hIAP act confirm -48*.
For CCOc1ccc(CCNC(=O)COC(=O)CSc2ccc(C)cc2)cc1OCC the results were mIAP activ 0.89, mIAP block 11, hIAP block 0 and hIAP activ 1.
For Cn1cccc1C(=O)NC(=O)CSc1nc2ccccc2s1 the results were bIAP inh 11, mIAP activ 1, mIAP block -1, bIAP act 0.9, hIAP block -107, hIAP activ 2.1* and hIAP act confirm 1.
`CC1(C)Cc2c(sc3[nH]c(=S)n(Cc4ccco4)c(=O)c23)CO1` gave bIAP inh 4, mIAP activ 0.77, mIAP block 23, bIAP act 1, hIAP block 10 and hIAP activ 0.9.
COc1ccccc1CNC(=O)C1CCN(S(=O)(=O)c2ccc3nc4c(c(C(=O)O)c3c2)CCCC4)CC1 was read as mIAP activ 0.98, mIAP block 2, hIAP block -16 and hIAP activ 1.2.
Screening Cc1ccc(COc2ccsc2C(=O)NNC(N)=S)cc1 returned bIAP inh -4, mIAP activ 0.98, mIAP block 2, bIAP act 1, hIAP block -46 and hIAP activ 1.5.
Screening COc1ccccc1N(C)S(=O)(=O)c1ccc(Cl)c(C(=O)NNC(=O)c2ccccc2O)c1 returned mIAP activ 0.62, mIAP block 38, hIAP block -134, hIAP activ 2.3* and hIAP act confirm 59.
`COc1ccc(NS(=O)(=O)c2cccc(C(=O)NCc3ccccc3CN3CCCC3)c2)cc1` gave mIAP activ 1, mIAP block 0, hIAP block 18 and hIAP activ 0.81.
`CC1=NN2C(=N)/C(=C\c3ccc(SCc4ccccc4)o3)C(=O)N=C2S1` gave bIAP inh 14, mIAP activ 0.85, mIAP block 15, bIAP act 0.9, hIAP block 0 and hIAP activ 1.
`CN1CCc2c1nc1ccccc1c2N` (tested in a mixture with another compound) gave mIAP activ 1, mIAP block -1, hIAP block 38*, hIAP activ 0.61 and hIAP act confirm 1.
`COc1cc(C(=O)OCC(=O)N2CCCC2=O)cc(OC)c1C` gave mIAP activ 1, mIAP block -1, hIAP block 0 and hIAP activ 1.
Screening O=C(NCCCc1ccccc1)c1ccc(CS(=O)Cc2ccc(Cl)cc2)o1 (stereo unspecified) returned mIAP activ 0.94, mIAP block 6, hIAP block 39*, hIAP activ 0.61 and hIAP act confirm -22.
For CCCCn1c(O)c(N=Nc2ccccc2O)c2ccccc21 the results were mIAP activ 0.8, mIAP block 20, hIAP block -174, hIAP activ 2.7* and hIAP act confirm 6.
Screening COC(=O)c1ccccc1NC(=O)NCCc1ccccc1OC returned bIAP inh -3, mIAP activ 0.99, mIAP block 1, bIAP act 1, hIAP block -2 and hIAP activ 1.
Screening COC(=O)c1ccccc1NC(=O)CSc1nnc(CNS(=O)(=O)c2ccc(C)cc2)n1C returned bIAP inh 3 and bIAP act 1.
`COc1ccc(OC)c(NC(=O)c2cc(-c3ccc(C)cc3O)n[nH]2)c1` gave bIAP inh -37, mIAP activ 1, mIAP block -4, bIAP act 1.4, hIAP block -116, hIAP activ 2.2* and hIAP act confirm -36.
Cc1cccc(C)c1NC1=NC2(CCCCC2)N=C(N)N1 was read as bIAP inh -20, mIAP activ 1, mIAP block -4, bIAP act 1.2, hIAP block -24 and hIAP activ 1.2.
For COc1cc(/C=N/n2c(-c3n[nH]c4c3CCC4)n[nH]c2=S)cc(OC)c1O the results were mIAP activ 0.85, mIAP block 15, hIAP block -66 and hIAP activ 1.7.
CCc1cc(-c2n[nH]c(C)c2-c2nc3ccccc3s2)c(O)cc1OCC(=O)NN was read as bIAP inh -103, mIAP activ 1.1, mIAP block -15, bIAP act 2*, hIAP block -130, hIAP activ 2.3* and hIAP act confirm -9.
For CCCCC(CC)C(=O)Nc1cc(=O)[nH]c2nc3ccccc3n12 (stereo unspecified) the results were mIAP activ 0.96, mIAP block 4, hIAP block -102, hIAP activ 2* and hIAP act confirm 5.
NC(=O)c1ccc(NC(=O)C2CCCC2)cc1 was read as mIAP activ 1.1, mIAP block -8, hIAP block -158, hIAP activ 2.6* and hIAP act confirm -40*.
